Reference: ChEMBL document CHEMBL5252535, “Design of nucleotide-mimetic and non-nucleotide inhibitors of the translation initiation factor eIF4E: Synthesis, structural and functional characterisation” (Eur J Med Chem, 2016)
Calls of active or inactive are those of the source. The calls are words filed in the database; no cut-off is given here.

Legend:
Reticulocyte [1] = experiment: Inhibition of cap dependent translation of renilla luciferase mRNA in pRHCVF RNA primed rabbit reticulocyte lysate at 100 uM incubated for 90 mins by […]; type: functional, subcellular; conditions: Oryctolagus cuniculus
In short: (§1)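 Rabbit reticulocyte lysate primed with 20 ng capped pRHCVF RNA (20 μL), 30 °C for 90 min, then on ice. Renilla (cap-dependent) and firefly (HCV IRES) luciferase read; final DMSO ≤1%; inhibition relative to 1% DMSO control set at 100%; m7GTP positive control. Three independent experiments, Student's t-test, S.D.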

HeLa [2] = experiment: Inhibition of protein synthesis in methionine-starved human HeLa cells incubated for 24 hrs by scintillation counting based 35S-Met incorporation assay; type: functional, cell-based
In short: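 HeLa cells seeded at 6 × 10^4 per well, grown 24 h to 70% confluency, treated 24 h; Met-starved 30 min in Met-free DMEM with fresh compound, then pulsed 30 min with 35S-Met. Cells washed, lysed, protein TCA-precipitated and scintillation counted; puromycin positive control; three independent occasions; IC50 derived.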

MCF7 = experiment: Inhibition of protein synthesis in methionine-starved human MCF7 cells incubated for 24 hrs by scintillation counting based 35S-Met incorporation assay; type: functional, cell-based
Reticulocyte [3] = experiment: Inhibition of HCV-IRES mediated cap-independent translation of firefly luciferase mRNA in rabbit reticulocyte lysate at 100 uM incubated for 90 mins by […]; type: functional, subcellular; conditions: Oryctolagus cuniculus; in short: as §1
[4] = target: T1, Eukaryotic translation initiation factor 4E (Homo sapiens, UniProt P06730); experiment: Inhibition of m7GDP fluorescent probe binding to recombinant eIF4E (unknown origin) assessed as dissociation constant by fluorescence polarization assay
[5] = target: T1, Eukaryotic translation initiation factor 4E; experiment: Inhibition of P32-[alpha-GTP] cap radiolabelled RNA binding to recombinant eIF4E (unknown origin) assessed as decrease in cross linked RNA-eIF4E complex formation preincubated with UV radiation for 30 mins followed by RNase addition and measured after 30 mins by SDS-PAGE based autoradiographic analysis
Reticulocyte [6] = experiment: Inhibition of cap dependent translation of renilla luciferase mRNA in pRHCVF RNA primed rabbit reticulocyte lysate at 25 to 100 uM incubated for 90 mins by […]; type: functional, subcellular; conditions: Oryctolagus cuniculus, dose 25-100 µM; in short: as §1
Reticulocyte [7] = experiment: Inhibition of HCV-IRES mediated cap-independent translation of firefly luciferase mRNA in rabbit reticulocyte lysate at 25 to 100 uM incubated for 90 mins by […]; type: functional, subcellular; conditions: Oryctolagus cuniculus, dose 25-100 µM; in short: as §1
HeLa [8] = experiment: Downregulation of cMyc protein level in human HeLa cells at 50 to 100 uM incubated for 2 hrs by Western blot analysis; type: functional, cell-based; conditions: dose 50-100 µM
In short: (§2)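 HeLa cells treated 2 h; lysates probed by western blotting for c-myc and cyclin D1, actin as loading control.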

HeLa [9] = experiment: Downregulation of cyclin D1 protein level in human HeLa cells at 50 to 100 uM incubated for 2 hrs by Western blot analysis; type: functional, cell-based; conditions: dose 50-100 µM; in short: as §2
HeLa [10] = experiment: Inhibition of cap dependent translation in human HeLa cells assessed as decrease in amount of RNA incorporated in polysomes at 25 uM incubated for 2 hrs by UV absorbance recording based assay; type: functional, cell-based
In short: (§3)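 HeLa cells seeded in 15-cm dishes, grown 24 h to 70% confluency, treated 2 h; cycloheximide (0.1 mg/mL) added, cells harvested on ice and lysed (300 mM NaCl, 15 mM MgCl2, 15 mM Tris pH 7.5, heparin, cycloheximide, 0.1% Triton X-100). Lysates run on 10–60% sucrose gradients, 38,000 rpm 2 h; 1 mL fractions with continuous UV absorbance; polysome vs subpolysome areas compared; puromycin positive control.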

HeLa [11] = experiment: Inhibition of cap dependent translation in human HeLa cells assessed as increase in sub-polysomal material at 50 to 100 uM incubated for 2 hrs by UV absorbance recording based assay; type: functional, cell-based; conditions: dose 50-100 µM; in short: as §3

T1 sequence (P06730 whole entry): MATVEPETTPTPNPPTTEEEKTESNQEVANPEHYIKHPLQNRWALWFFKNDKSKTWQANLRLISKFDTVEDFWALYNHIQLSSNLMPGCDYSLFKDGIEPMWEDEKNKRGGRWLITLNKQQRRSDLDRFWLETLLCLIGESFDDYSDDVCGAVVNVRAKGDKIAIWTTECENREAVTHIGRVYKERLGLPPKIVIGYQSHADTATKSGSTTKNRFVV

| SMILES | inhibition (Reticulocyte [1]) | inhibition (Reticulocyte [3]) | Kd [4] [µM] | IC50 [5] [µM] | inhibition (Reticulocyte [6]) | inhibition (Reticulocyte [7]) | inhibition (HeLa [2]) | inhibition (MCF7) | Activity (HeLa [8]) | Activity (HeLa [9]) | inhibition (HeLa [10]) | inhibition (HeLa [11]) |
| --- | --- | --- | --- | --- | --- | --- | --- | --- | --- | --- | --- | --- |
| C[n+]1cn([C@@H]2O[C@H](COP(=O)(O)OP(=O)(O)OP(=O)(O)O)[C@@H](O)[C@H]2O)c2nc(N)[nH]c(=O)c21 | – | – | – | – | – | – | inactive | inactive | – | – | – | – |
| C[n+]1cn([C@@H]2O[C@H](COP(=O)(O)O)[C@@H](O)[C@H]2O)c2nc(N)[nH]c(=O)c21 | – | – | – | – | – | – | inactive | inactive | – | – | – | – |
| CC(C)CNC(=S)N(Cc1ccccc1)Cc1cc2cc3c(cc2[nH]c1=O)OCO3 | – | – | 57.8 | – | Active | inactive | – | – | Active | Active | Active | Active |

Second part, led by results:

| inhibition (Reticulocyte [1]) | inhibition (Reticulocyte [3]) | Kd [4] [µM] | IC50 [5] [µM] | inhibition (Reticulocyte [6]) | inhibition (Reticulocyte [7]) | SMILES | inhibition (HeLa [2]) | inhibition (MCF7) | Activity (HeLa [8]) | Activity (HeLa [9]) | inhibition (HeLa [10]) | inhibition (HeLa [11]) |
| --- | --- | --- | --- | --- | --- | --- | --- | --- | --- | --- | --- | --- |
| Active | inactive | – | – | – | – | C[n+]1cn([C@@H]2O[C@H](CNS(=O)(=O)c3ccc(C(=O)O)cc3)[C@@H](O)[C@H]2O)c2nc(N)[nH]c(=O)c21 | inactive | inactive | – | – | – | – |
| Active | inactive | 56.5 | 12.6 | – | – | Nc1nc2c(c(=O)[nH]1)[n+](Cc1ccccc1)cn2[C@@H]1O[C@H](CNS(=O)(=O)C(F)(F)F)[C@@H](O)[C@H]1O | inactive | inactive | – | – | – | – |
